Reference: ChEMBL document CHEMBL1133172, “Discovery of orally active nonpeptide vitronectin receptor antagonists based on a 2-benzazepine Gly-Asp mimetic” (J Med Chem, 2000)

Experiments:
[1] = Half life period in rat; format: ADME, organism-based; settings: in vivo
Method in brief: (§1)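 Rats; plasma concentration–time data of test compound from two to three separate animals, analysed noncompartmentally for half-life and clearance.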

[2] = Plasma clearance in rat; format: ADME, organism-based; method in brief: as §1
[3] = Oral bioavailability in rat; format: ADME, organism-based; settings: in vivo
Method in brief: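 Rat iv and po dosing; plasma concentration–time data from two to three animals; oral bioavailability calculated from dose-normalized iv and po AUC values.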

Integrin alpha-V/beta-3 [4] = target: T1, Integrin alpha-V/beta-3 (Homo sapiens, UniProt P05106+P06756); assay: HEK cell adhesion mediated by alpha v beta 3 integrin; format: functional, cell-based, HEK293
Method in brief: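 HEK 293 cells transfected with human αvβ3; inhibition of their adhesion to purified human vitronectin measured. IC50 as the mean of two experiments run in triplicate, with an internal standard.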

Integrin alpha-V/beta-3 [5] = target: T1, Integrin alpha-V/beta-3; assay: Binding affinity for Vitronectin receptor (alpha V beta 3); format: protein-complex assay
Method in brief: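 Competition binding to human αvβ3 with displacement of 3H-SK&F 107260; Ki from the mean of two to three separate experiments.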

[6] = target: Integrin alpha-IIb/beta-3 (Homo sapiens, UniProt P05106+P08514); assay: Binding affinity for alpha IIb beta-3 integrin; format: protein-complex assay
Method in brief: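 Human αIIbβ3 competition binding, 3H-SK&F 107260 as the displaced radioligand; Ki averaged over two to three separate experiments.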

Chain of Integrin alpha-IIb/beta-3 (P05106 27-788 limits assumed): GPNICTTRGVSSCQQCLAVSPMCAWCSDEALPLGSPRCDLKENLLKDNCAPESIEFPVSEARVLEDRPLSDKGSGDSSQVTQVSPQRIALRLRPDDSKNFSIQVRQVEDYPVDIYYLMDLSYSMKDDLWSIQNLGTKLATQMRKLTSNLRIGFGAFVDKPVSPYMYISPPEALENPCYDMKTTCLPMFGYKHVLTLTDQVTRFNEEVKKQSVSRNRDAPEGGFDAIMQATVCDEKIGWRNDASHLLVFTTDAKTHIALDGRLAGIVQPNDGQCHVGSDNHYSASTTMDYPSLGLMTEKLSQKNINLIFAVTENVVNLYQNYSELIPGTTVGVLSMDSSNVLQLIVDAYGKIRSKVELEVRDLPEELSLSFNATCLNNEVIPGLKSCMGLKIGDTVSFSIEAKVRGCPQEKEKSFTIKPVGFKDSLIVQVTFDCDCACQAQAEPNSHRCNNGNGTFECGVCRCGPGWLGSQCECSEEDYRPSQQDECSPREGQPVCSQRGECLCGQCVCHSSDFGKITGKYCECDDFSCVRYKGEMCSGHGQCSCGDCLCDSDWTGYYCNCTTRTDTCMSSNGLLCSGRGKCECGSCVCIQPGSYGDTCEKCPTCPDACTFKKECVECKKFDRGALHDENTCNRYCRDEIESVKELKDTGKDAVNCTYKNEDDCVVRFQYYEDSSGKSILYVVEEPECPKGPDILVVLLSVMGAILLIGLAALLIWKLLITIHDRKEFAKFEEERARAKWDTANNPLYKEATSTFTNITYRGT
Chain of Integrin alpha-IIb/beta-3 (P08514 32-887 limits assumed): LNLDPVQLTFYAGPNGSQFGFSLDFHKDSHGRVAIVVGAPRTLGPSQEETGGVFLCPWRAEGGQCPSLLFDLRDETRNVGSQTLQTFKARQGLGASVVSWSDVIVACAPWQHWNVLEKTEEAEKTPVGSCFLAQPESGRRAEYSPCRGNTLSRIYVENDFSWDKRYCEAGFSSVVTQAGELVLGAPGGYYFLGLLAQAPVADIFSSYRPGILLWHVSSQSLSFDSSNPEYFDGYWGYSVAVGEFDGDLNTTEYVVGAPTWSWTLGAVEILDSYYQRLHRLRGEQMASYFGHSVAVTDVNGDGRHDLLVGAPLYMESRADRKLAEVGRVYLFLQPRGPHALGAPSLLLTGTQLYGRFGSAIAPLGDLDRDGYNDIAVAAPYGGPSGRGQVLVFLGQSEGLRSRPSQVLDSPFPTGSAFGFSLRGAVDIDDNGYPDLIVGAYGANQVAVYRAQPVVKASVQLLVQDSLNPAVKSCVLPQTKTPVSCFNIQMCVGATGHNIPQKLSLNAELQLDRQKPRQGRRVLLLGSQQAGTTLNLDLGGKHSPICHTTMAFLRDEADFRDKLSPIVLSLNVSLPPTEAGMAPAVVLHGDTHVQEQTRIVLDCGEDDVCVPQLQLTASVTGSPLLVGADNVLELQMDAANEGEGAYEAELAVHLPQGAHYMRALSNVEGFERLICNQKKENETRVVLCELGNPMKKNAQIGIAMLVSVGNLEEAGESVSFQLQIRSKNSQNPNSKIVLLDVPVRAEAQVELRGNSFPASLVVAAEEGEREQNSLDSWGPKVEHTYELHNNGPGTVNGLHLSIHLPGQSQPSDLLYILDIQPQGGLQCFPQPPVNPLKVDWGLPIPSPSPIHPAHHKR
Chain of Integrin alpha-IIb/beta-3 (P08514 891-1039 limits assumed): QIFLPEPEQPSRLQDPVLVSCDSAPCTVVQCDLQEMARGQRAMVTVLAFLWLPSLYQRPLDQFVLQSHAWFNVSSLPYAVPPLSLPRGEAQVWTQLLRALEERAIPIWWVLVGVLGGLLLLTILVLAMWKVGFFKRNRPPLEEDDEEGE
T1 sequence (P05106 27-788 limits assumed): as the sequence (P05106 27-788 limits assumed) above
T1 sequence (P06756 31-889 limits assumed): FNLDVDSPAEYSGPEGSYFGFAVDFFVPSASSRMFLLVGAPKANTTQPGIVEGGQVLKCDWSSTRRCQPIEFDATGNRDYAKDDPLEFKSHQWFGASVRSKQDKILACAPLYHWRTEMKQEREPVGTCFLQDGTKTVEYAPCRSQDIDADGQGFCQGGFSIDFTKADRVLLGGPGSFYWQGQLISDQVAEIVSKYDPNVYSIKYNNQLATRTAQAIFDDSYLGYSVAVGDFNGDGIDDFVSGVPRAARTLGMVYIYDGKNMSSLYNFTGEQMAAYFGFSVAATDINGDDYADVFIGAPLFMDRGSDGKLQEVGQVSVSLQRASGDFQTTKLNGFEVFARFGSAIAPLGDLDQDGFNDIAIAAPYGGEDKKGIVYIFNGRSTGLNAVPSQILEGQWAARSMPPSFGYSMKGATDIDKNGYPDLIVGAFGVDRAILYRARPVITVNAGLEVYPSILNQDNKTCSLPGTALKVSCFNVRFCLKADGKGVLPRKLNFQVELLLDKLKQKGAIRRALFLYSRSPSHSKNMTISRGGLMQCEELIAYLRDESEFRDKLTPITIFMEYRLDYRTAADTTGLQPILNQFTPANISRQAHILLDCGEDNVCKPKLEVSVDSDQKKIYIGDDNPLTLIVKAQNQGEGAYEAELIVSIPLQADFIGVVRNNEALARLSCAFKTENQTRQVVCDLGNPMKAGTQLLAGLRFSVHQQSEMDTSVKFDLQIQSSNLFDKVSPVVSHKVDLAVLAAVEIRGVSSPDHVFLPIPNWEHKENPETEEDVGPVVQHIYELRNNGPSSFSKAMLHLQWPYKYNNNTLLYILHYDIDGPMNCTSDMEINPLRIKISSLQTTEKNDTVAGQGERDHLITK
T1 sequence (P06756 891-1048 limits assumed): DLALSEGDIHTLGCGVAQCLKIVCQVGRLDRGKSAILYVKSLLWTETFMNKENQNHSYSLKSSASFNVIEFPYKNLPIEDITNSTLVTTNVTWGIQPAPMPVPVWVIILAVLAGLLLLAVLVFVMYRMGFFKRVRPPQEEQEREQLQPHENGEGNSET

SMILES | half-life [1] | clearance [2] | bioavailability [3] | IC50 (Integrin alpha-V/beta-3 [4]) | Ki (Integrin alpha-V/beta-3 [5]) | Ki [6]
O=C(O)C[C@@H]1Cc2ccc(OCCCNc3ccccn3)cc2Cc2ccccc21 | 192 min | 4 mL/min/kg | – | – | – | –
CN1Cc2cc(OCCCNc3ccccn3)ccc2CC(CC(=O)O)C1=O (stereo unspecified) | 16 min | 50 mL/min/kg | 9% | 75 nM | 1.9 nM | 30000 nM
O=C(O)C[C@@H]1Cc2ccc(OCCCNc3ccccn3)cc2CN(CC(F)(F)F)C1=O | 360 min | 16 mL/min/kg | 34% | 12 nM | 0.9 nM | 3300 nM

The next lines start with the values.

half-life [1] | clearance [2] | bioavailability [3] | IC50 (Integrin alpha-V/beta-3 [4]) | Ki (Integrin alpha-V/beta-3 [5]) | Ki [6] | SMILES
25 min | 63 mL/min/kg | 19% | 53 nM | 1.3 nM | 9000 nM | O=C(O)CC1Cc2ccc(OCCCNc3ccccn3)cc2CN(CC(F)(F)F)C1=O (stereo unspecified)
19 min | 60 mL/min/kg | 4% | 390 nM | 20 nM | – | O=C(O)C[C@H]1Cc2ccc(OCCCNc3ccccn3)cc2CN(CC(F)(F)F)C1=O
53 min | 25 mL/min/kg | 72% | 3 nM | 1.2 nM | 3800 nM | CNc1cccc(CCOc2ccc3c(c2)CN(CC(F)(F)F)C(=O)[C@H](CC(=O)O)C3)n1
